Compound activity: PubChem BioAssay, several laboratories
Most compounds without a hit are left out; they make up all but 1.6% or so of the library.
SKN-1 block: C. elegans SKN-1 inhibition; inhibition, % at 21.8 µM; hit rate 0.49% among 360,000; C. elegans VP596 Pgst-4::GFP/RFP ratio, acrylamide-induced, 24 h;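 active means interference check ratio from 0.5 to 1.5 plus GFP to RFP signal ratio inhibition reaching or exceeding a fixed threshold, cut at about 30% in these data, passing the limit was not always enough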
p-CIP stab down: p/CIP protein destabilization. Q05BA5. F442A p/CIP-EGFP cells, EGFP fluorescence, 16 h. decrease of EGFP signal, % at 10 µM. hit rate 0.01% among 290,000. AID 1984;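 active means EGFP signal decrease of at least 30% at 10 µM or well 3 SD below plate mean, unless failing retest; inactive means the rest, including hits failing retest or dose response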
MsrA act: activators of bovine methionine sulfoxide reductase A; purified bovine MsrA, absorbance read-out; activation, % at 10.6 µM; hit rate 0.3% among 360,000; AID 602163; in the data active means activation above about 7.5%;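 further: 0% = vehicle and 100% = reference activator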
MsrA inhibitor: inhibits bovine methionine sulfoxide reductase A. purified bovine MsrA, absorbance read-out. inhibition, % at 15.5 µM. hit rate 0.75% among 360,000. AID 651718;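 further: 0% = vehicle wells with enzyme and 100% = reference inhibitor wells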
MT1-MMP act inh: blocks activation of human MT1-MMP; GFP/RFP ratio change, % at 20 µM; HT1080 RFP-PRO-GFP cells, GFP/RFP ratio fluorescence, overnight; percent of plate control window, DMSO zero; hit rate 0.061% among 360,000;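 active means GFP/RFP ratio change of at least 30% with cell ATP level not reduced by more than half and red fluorescence within 50% of control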
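Material: RFP-PRO-GFP reporter HT1080 cells. Dosing: single-point 20 µM compound, 1% DMSO. Controls: DMSO and RFP-L50D-GFP cell wells. Timing: cells overnight before dosing, compound overnight, 37 °C, 5% CO2. Measure: GFP/RFP fluorescence ratio.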
MsrA inh confirm: confirmation of bovine MsrA inhibitors; shares compounds with MsrA inhibitor; purified bovine MsrA, absorbance read-out; inhibition, % at 15.5 µM; hit rate 41% among 2,300;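 further: coupled to thioredoxin reductase with NADPH and selenocystamine and DMSO as substrate; 0% = vehicle only and 100% = full effect of reference inhibitor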
The depositor's hits bear a star; . = no result shown. Unless noted, no stated cut-off is given here; in the data, active means inhibition above about 4.5%; inactive means the rest.

SMILES | SKN-1 block | p-CIP stab down | MsrA act | MsrA inhibitor | MT1-MMP act inh | MsrA inh confirm
COC(=O)C1=C(c2cc3ccccc3o2)C[C@@H]2CC[C@H]1N2C(=O)NCc1ccccc1 | 3 | . | -1 | 1 | -3 | .
Cc1cc(N(CCCl)CCCl)ccc1/C=N/NC(=O)c1ccco1 | 13 | 2 | -13 | 4.8* | -1 | 3
O=C1c2cccc3cccc(c23)C(=O)N1/N=C/c1c(O)n(-c2ccccc2)c(=O)[nH]c1=O | 3 | -26 | -3 | 5.1* | -5 | 3
CC(C)n1c(O)c(C=NCc2cccnc2)c(=O)[nH]c1=S | -5 | -2 | -5 | 4.9* | 1 | 5.2*
CN(C)c1ccc(C(=O)c2ccc(N(C)C)cc2)cc1 | 42* | -13 | -8 | 5.0* | -7 | 4
CN1CCN(c2ccc([N+](=O)[O-])c3no[n+]([O-])c23)CC1 | -14 | -70 | 2 | 1 | -216 | .
O=C(NN=Cc1ccc(N(CCCl)CCCl)cc1)c1cccnc1 | -2 | . | -6 | 5.2* | 6 | 4
O=C1NC(=O)C(=Cc2ccc(N3CCOCC3)cc2)C(=O)N1 | 3 | -1 | -3 | 6.0* | -6 | 3
O=C(NCCN1CCC2(CC1)C(=O)NCN2c1ccccc1)c1ccc(F)cc1 | . | . | . | 1 | . | .
CC(C)c1ccc(-n2c(O)c(C=NC(CCS(C)=O)C(=O)O)c(=O)[nH]c2=S)cc1 (stereo not given) | 13 | -8 | -4 | 5.1* | 6 | 4
CCOc1cc2c(cc1OCC)-n1cccc1C(c1ccccc1OC)NC2 (stereo not given) | 11 | -5 | -1 | 0 | 3 | .
CN(C)c1ccc(/C=C2\C(=O)NC(=O)N(Cc3ccc(F)cc3)C2=O)cc1 | 34 | -12 | -3 | 4.9* | 15 | 4.6*
O=C1C(=O)c2cccc3cccc1c23 | -1 | -4 | 0 | 1 | 1 | .
